The values that follow come from ChEMBL document CHEMBL2311296, “Discovery of a potent and isoform-selective targeted covalent inhibitor of the lipid kinase PI3Kα” (J Med Chem, 2013).

One may read the IC50 as the concentration needed to halve the response being measured. A high value points to weaker potency in that assay. As a reminder, the GI50 is the concentration at which growth is held to half of that of the control.

For data set [1], the target named is T1, Phosphatidylinositol 4,5-bisphosphate 3-kinase catalytic subunit beta isoform (Homo sapiens, UniProt P42338). Kind of data set: Binding affinity to human PI3Kbeta after 1 hr by MALDI TOF/TOF mass spectrometry. An outline of the steps: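 Compound incubated with recombinant PI3K isoform enzyme at a 10:1 compound-to-enzyme molar ratio, room temperature, 1 h; covalent adduct formation read by mass spectrometry.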

The target of data set [2] is T2, Phosphatidylinositol 4,5-bisphosphate 3-kinase catalytic subunit delta isoform (Homo sapiens, UniProt O00329).
T2 sequence (O00329 whole entry): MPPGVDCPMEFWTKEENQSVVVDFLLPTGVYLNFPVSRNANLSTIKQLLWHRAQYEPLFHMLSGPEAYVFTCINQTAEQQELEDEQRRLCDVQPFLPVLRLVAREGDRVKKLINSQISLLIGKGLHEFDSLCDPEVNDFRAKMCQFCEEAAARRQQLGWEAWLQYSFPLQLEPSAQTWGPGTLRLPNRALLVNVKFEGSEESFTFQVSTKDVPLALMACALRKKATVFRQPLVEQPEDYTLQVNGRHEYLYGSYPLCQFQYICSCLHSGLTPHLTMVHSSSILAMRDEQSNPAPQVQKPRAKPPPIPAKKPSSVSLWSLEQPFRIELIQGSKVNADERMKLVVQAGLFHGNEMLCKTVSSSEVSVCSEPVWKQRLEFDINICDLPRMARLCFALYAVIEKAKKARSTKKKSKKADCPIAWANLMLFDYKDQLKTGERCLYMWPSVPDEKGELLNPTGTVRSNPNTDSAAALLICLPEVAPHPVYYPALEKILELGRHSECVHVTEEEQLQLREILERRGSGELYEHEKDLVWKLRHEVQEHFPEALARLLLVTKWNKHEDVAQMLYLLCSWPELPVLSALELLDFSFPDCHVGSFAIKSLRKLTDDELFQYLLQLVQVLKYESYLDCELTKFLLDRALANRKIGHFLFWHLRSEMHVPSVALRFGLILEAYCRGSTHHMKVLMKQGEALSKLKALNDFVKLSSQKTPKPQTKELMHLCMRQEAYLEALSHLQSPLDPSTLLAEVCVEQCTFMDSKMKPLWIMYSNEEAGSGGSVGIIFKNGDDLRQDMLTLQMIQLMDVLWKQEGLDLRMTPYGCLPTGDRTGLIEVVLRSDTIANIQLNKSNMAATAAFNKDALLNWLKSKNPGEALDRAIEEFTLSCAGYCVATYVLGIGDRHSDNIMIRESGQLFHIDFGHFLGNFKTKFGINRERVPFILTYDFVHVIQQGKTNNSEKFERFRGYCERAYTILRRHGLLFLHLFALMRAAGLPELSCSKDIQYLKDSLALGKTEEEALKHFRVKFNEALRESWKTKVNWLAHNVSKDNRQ
Description: Inhibition of PI3Kdelta (unknown origin) by HTRF assay. Background: In TR-FRET formats the signal depends on donor and acceptor labels being close together.

A further data set addresses Sphingosine kinase 1 (Homo sapiens, UniProt Q9NYA1). Description: Inhibition of SPHK1 (unknown origin) by ADP-GLO assay. An outline of the steps:
(§1)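 Reaction Biology panel using ADP-Glo format at 10 μM ATP. Substrate was sphingosine for SPHK1 and SPHK2, and phosphatidylinositol for the other enzymes.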

In a further data set the test system is SK-OV-3. Description: Growth inhibition of human SKOV3 cells assessed as cell viability after 96 hrs by Cell Titre Glo assay. It counts as functional. Particulars: SK-OV-3, 96 h.
Another data set has as its target T3, Sphingosine kinase 2 (Homo sapiens, UniProt Q9NRA0).
T3 sequence (Q9NRA0 whole entry): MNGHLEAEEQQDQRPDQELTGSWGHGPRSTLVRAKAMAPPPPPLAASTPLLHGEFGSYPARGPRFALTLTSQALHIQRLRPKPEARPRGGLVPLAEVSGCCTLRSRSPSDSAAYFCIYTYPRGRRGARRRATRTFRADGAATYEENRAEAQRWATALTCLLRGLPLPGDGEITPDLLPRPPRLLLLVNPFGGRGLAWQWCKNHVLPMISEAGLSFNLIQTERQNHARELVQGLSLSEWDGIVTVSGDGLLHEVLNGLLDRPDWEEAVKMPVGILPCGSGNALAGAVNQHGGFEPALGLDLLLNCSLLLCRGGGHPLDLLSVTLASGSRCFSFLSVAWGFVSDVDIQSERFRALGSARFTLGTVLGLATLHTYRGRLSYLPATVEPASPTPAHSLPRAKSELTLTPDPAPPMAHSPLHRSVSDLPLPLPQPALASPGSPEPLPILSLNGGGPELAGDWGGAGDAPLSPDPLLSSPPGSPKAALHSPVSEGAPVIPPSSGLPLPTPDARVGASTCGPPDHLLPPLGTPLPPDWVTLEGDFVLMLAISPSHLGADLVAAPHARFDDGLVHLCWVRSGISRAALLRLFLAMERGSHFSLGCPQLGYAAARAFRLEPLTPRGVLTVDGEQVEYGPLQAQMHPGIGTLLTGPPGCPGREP
Description: Inhibition of SPHK2 (unknown origin) by ADP-GLO assay. The procedure, abridged: as §1
On the technique in general: ADP-Glo turns the ADP formed in a reaction into a luminescent signal.

Another data set concerns Plasma. Kind of data set: Plasma protein binding in human albumin-depleted plasma after 1 to 3 hrs by MALDI TOF/TOF mass spectrometry. It counts as ADME, cell-free. The procedure, abridged: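 Human plasma albumin-depleted, not fully, and diluted to 1 mg/mL. A 10 mM DMSO compound stock diluted 1:10 into it; incubated at 37 °C for 1 or 3 h. Samples desalted on C4 tips and analysed by MALDI TOF/TOF (sinapinic acid matrix, ovalbumin internal standard) for mass shifts.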

In data set [3] the test system is Mus musculus. Description: In vivo inhibition of PI3Kalpha in nude nu/nu mouse assessed as free P110alpha levels at 100 mg/kg, ip qd administered for 5 consecutive days measured 1 to 4 hrs post last dose by immunoblot method. It is filed as functional, organism-based. Set-up: dose 100 mg/kg. An outline of the steps: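 Female nu/nu mice (n = 3/group) dosed ip at 100 mg/kg once daily for 5 days. Spleens harvested 1, 4 and 24 h after the last dose and homogenized. Lysate (150 μg protein) incubated with a biotinylated covalent probe at 1 μM for 1 h at RT, then immunoprecipitated with anti-p110α overnight at 4 °C. Immunoblot: streptavidin signal normalized to total p110α, expressed as % of vehicle.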
Background: A western blot detects proteins with antibodies after separation by electrophoresis.

The target in data set [4] is Phosphatidylinositol 4-phosphate 3-kinase C2 domain-containing subunit alpha (Homo sapiens, UniProt O00443). Kind of data set: Inhibition of PI3KC2A (unknown origin) by ADP-GLO assay. An outline of the steps:
as §1

For data set [5], the target named is T1, Phosphatidylinositol 4,5-bisphosphate 3-kinase catalytic subunit beta isoform. Kind of data set: Inhibition of PI3Kbeta (unknown origin) by HTRF assay. The procedure, abridged:
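PI3Kβ tested in a 10-concentration curve, 3-fold serial dilution starting at 1 μM, at 10 μM ATP. Substrate phosphatidylinositol 4,5-bisphosphate, HTRF read-out. Value reported as apparent IC50 from an end-point assay.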

The target of data set [6] is Phosphatidylinositol 4-kinase alpha (Homo sapiens, UniProt P42356). Kind of data set: Inhibition of PI4Kalpha (unknown origin) by ADP-GLO assay. An outline of the steps:
as §1

The target of data set [7] is Phosphatidylinositol 4,5-bisphosphate 3-kinase catalytic subunit alpha isoform (Homo sapiens) (UniProt P42336). Particulars: SK-OV-3, 500 nM.
In data set [8] the test system is Mus musculus. Kind of data set: In vivo inhibition of PI3Kalpha in nude nu/nu mouse spleen assessed as inhibition of Akt Ser473 phosphorylation at 100 mg/kg, ip qd administered for 5 consecutive days measured 1 to 4 hrs post last dose by immunoblotting method. It is filed as functional, organism-based. Set-up: dose 100 mg/kg. An outline of the steps: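 Female nu/nu mice (n = 3/group) dosed ip at 100 mg/kg once daily for 5 days. Spleens collected 1, 4 and 24 h post last dose, frozen, then homogenized in extraction buffer with protease and phosphatase inhibitors. Lysates immunoblotted for P-Akt Ser473.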

Another data set concerns MCF7. Description: Growth inhibition of human MCF7 cells assessed as cell viability after 96 hrs by Cell Titre Glo assay. It counts as functional. Particulars: MCF7, 96 h.
Data set [9] concerns the target Phosphatidylinositol 4-kinase beta (Homo sapiens, UniProt Q9UBF8). Kind of data set: Inhibition of PI4Kbeta (unknown origin) by ADP-GLO assay. The procedure, abridged: as §1
In data set [10] the target is Phosphatidylinositol 3-kinase catalytic subunit type 3 (Homo sapiens, UniProt Q8NEB9). Kind of data set: Inhibition of PI3KC3 (unknown origin) by ADP-GLO assay. An outline of the steps:
as §1

Data set [11] addresses Phosphatidylinositol 4,5-bisphosphate 3-kinase catalytic subunit gamma isoform (Homo sapiens, UniProt P48736). Kind of data set: Inhibition of PI3Kgamma (unknown origin) by HTRF assay. The procedure, abridged:
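Contract lab panel, end-point HTRF format with phosphatidylinositol 4,5-bisphosphate as substrate and 10 μM ATP. Ten-point curve, 3-fold serial dilutions starting at 1 μM. Reported as an apparent IC50 (IC50App).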

Data set [12] concerns the target Phosphatidylinositol 4,5-bisphosphate 3-kinase catalytic subunit alpha isoform (Homo sapiens) (UniProt P42336). The settings on record: SK-OV-3, 500 nM. This is another data set of the same source.
For data set [13] the target is unchanged. Particulars: SK-OV-3, 1 to 1000 nM.

Active and inactive are the calls of the source. The calls are words filed in the database; no cut-off is given here.

Phosphatidylinositol 4,5-bisphosphate 3-kinase catalytic subunit alpha isoform (Homo sapiens), sequence (P42336 whole entry, canonical isoform): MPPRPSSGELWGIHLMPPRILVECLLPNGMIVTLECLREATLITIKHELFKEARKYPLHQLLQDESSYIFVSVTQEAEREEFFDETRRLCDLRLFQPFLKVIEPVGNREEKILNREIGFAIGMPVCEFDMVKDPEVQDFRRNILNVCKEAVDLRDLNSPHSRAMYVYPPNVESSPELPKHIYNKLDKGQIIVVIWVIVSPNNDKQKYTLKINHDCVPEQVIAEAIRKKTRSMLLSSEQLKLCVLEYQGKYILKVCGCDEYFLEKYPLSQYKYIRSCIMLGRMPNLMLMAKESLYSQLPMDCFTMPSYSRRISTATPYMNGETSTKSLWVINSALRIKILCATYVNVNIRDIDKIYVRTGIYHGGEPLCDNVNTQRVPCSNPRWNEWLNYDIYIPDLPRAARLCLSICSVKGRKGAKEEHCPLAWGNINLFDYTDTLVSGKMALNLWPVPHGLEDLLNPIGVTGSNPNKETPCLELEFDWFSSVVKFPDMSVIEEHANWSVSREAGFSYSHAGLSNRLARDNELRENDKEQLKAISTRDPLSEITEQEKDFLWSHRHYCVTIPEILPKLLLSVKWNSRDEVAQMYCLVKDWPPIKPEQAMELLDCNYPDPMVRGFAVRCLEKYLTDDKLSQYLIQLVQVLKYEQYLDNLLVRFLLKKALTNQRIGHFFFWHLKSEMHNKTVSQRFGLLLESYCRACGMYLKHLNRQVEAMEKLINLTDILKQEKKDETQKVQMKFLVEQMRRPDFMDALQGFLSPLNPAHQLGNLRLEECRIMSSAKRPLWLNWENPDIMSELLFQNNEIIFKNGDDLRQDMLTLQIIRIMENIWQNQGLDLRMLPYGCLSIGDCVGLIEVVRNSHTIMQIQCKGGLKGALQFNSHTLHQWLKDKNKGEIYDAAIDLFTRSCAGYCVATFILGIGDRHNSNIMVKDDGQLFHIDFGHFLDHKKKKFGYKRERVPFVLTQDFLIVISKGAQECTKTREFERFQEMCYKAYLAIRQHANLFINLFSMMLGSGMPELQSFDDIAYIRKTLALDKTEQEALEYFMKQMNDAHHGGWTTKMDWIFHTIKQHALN
Sphingosine kinase 1, sequence (Q9NYA1 whole entry): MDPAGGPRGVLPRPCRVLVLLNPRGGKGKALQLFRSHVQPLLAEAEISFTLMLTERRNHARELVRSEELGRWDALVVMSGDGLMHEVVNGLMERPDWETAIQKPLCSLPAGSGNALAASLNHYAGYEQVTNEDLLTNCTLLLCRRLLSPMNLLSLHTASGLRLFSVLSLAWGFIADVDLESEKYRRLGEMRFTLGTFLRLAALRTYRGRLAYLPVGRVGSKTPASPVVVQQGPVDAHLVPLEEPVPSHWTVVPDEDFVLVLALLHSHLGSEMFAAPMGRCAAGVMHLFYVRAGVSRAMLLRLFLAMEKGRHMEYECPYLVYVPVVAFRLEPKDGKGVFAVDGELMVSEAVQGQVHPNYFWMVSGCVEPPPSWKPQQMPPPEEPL
Phosphatidylinositol 4-phosphate 3-kinase C2 domain-containing subunit alpha, sequence (O00443 whole entry, the tested form may be a part): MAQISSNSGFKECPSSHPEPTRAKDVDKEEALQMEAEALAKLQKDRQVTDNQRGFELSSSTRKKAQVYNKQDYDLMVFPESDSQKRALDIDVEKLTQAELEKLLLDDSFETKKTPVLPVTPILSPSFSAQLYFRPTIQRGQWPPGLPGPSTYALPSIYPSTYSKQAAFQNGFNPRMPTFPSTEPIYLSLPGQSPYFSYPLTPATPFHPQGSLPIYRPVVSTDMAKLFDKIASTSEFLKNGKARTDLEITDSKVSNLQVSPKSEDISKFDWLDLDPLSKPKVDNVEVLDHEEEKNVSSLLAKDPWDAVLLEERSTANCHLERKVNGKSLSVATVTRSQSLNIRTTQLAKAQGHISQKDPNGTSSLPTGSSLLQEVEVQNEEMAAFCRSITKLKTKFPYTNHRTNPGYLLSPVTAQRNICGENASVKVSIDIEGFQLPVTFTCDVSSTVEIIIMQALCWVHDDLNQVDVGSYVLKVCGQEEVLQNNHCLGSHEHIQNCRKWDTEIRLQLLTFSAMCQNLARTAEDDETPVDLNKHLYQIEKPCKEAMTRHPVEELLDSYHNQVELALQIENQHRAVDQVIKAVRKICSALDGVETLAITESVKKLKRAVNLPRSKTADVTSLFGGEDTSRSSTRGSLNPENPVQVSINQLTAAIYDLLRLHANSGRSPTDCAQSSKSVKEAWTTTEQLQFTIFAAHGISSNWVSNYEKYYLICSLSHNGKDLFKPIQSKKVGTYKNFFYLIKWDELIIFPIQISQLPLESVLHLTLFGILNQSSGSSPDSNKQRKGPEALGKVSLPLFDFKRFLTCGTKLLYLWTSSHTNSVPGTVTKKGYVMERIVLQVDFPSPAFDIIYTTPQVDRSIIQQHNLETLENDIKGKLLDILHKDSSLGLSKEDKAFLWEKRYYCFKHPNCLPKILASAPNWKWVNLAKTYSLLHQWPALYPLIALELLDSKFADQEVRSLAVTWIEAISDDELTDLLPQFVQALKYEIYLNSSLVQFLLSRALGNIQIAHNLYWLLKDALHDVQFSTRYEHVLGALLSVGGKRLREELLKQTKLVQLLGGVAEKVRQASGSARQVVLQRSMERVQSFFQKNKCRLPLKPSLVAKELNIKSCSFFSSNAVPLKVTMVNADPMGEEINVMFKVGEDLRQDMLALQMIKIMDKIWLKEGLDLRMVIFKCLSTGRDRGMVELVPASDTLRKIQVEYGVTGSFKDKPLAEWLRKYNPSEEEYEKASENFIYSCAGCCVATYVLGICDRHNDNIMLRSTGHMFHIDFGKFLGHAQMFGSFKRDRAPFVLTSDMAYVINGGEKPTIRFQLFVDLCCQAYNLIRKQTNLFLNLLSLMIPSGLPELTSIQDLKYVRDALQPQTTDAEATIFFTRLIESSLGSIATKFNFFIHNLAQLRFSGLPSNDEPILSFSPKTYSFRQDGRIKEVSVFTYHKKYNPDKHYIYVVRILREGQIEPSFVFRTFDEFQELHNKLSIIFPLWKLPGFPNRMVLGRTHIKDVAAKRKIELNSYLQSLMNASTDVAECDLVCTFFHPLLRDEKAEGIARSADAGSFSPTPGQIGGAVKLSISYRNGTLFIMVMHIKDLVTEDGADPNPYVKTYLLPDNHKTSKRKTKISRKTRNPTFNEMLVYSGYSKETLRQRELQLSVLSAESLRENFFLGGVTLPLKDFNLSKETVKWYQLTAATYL
Phosphatidylinositol 4,5-bisphosphate 3-kinase catalytic subunit gamma isoform, sequence (P48736 whole entry, canonical isoform): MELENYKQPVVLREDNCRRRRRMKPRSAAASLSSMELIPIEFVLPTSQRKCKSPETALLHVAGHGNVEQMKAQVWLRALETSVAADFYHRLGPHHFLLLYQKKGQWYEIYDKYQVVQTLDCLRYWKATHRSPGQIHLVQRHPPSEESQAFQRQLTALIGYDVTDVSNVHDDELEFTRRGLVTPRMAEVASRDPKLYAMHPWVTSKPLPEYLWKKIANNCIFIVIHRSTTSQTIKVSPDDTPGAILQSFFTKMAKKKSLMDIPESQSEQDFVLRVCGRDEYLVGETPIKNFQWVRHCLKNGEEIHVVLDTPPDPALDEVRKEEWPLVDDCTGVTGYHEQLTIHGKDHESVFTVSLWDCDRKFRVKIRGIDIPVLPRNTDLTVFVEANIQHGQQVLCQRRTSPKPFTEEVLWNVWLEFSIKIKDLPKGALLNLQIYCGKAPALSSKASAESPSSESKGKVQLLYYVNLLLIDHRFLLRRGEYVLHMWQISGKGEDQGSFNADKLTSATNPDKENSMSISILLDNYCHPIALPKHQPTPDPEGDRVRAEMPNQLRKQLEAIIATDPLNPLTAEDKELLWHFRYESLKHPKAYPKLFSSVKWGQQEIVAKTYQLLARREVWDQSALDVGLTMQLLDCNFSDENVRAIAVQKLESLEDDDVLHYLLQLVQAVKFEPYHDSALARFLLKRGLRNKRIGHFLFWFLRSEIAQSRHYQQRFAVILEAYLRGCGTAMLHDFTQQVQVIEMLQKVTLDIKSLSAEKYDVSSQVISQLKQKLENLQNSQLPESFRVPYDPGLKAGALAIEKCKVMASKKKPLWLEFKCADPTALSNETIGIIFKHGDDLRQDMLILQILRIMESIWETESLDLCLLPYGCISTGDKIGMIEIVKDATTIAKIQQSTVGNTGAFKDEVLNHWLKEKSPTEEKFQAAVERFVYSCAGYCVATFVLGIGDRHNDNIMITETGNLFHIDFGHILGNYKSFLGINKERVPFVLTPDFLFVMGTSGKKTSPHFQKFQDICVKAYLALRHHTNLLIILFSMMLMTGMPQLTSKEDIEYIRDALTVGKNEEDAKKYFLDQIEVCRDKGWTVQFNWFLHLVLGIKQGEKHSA
Phosphatidylinositol 3-kinase catalytic subunit type 3, sequence (Q8NEB9 whole entry): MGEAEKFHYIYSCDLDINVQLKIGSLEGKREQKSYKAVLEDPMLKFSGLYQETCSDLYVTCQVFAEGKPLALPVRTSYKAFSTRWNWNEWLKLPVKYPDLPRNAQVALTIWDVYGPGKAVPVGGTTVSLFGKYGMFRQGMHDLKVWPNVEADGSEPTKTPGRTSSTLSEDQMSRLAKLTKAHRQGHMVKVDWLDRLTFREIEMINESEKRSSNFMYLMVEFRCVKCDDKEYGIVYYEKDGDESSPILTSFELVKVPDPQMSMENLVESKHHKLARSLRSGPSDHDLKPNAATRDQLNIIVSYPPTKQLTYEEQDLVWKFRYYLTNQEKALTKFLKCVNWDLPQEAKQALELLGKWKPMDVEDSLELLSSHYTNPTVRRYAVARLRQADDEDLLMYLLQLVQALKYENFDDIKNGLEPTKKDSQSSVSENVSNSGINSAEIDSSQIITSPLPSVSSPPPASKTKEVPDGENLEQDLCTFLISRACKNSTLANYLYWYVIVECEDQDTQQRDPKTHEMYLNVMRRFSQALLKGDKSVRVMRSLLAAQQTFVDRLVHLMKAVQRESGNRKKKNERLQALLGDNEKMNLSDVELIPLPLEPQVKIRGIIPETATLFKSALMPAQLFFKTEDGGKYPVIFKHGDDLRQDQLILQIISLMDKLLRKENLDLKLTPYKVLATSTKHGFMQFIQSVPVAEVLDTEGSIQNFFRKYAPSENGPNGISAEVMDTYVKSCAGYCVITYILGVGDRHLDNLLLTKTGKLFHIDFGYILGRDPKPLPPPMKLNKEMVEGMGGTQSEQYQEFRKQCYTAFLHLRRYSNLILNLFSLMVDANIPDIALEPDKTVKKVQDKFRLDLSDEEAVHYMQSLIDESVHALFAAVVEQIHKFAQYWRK

As to `CC(C)=CC(=O)CCC(=O)N1CCN(Cc2cc3nc(-c4cccc5[nH]ncc45)nc(N4CCOCC4)c3s2)CC1`, the result in data set [1] was inactive. Also, the IC50 in [2] was 3020 nM; at Sphingosine kinase 1, more than 1000 nM; against Sphingosine kinase 2, more than 1000 nM; in data set [4], more than 1000 nM; in data set [5], 166 nM; in [6], more than 1000 nM. Moreover, the IC50 was more than 1000 nM in data set [9], more than 1000 nM in data set [10] and 240 nM in [11]. The values for the GI50 in the data set with SK-OV-3 and in the data set on MCF7 were 77.6 nM and 54.7 nM, respectively. Besides, the PPB entry in the data set on Plasma is “Not Active”. The outcome in the data set on Mus musculus [3] and in the data set with Mus musculus [8] was Active. For the same compound, in data set [7], the inhibition entry is “Active”.

As to `CS(=O)(=O)N1CCN(Cc2cc3nc(-c4cccc5[nH]ncc45)nc(N4CCOCC4)c3s2)CC1` [PICTILISIB], the GI50 amounted to 148 nM in the data set with SK-OV-3 and 70.2 nM in the data set with MCF7. In addition, in data set [12], the inhibition entry is “inactive”. Also, the inhibition entry in [13] was “Active”.
